Experimental findings from BindingDB's records for doi:10.1016/j.bmc.2016.07.028 (Jagiellonian University Medical College, 2016) are described below.

In assay [1] the target is T1, Adenosine receptor A2a (Homo sapiens, UniProt P29274). Put plainly: Antagonist activity at human adenosine receptor A2a expressed in CHO cell membranes assessed as inhibition of NECA-induced cAMP accumulation measured as NECA EC50 at 5 uM incubated for 15 mins in presence of [3H]cAMP by liquid scintillation counting (Rvb = 68 nM). A digest of the protocol: (§1)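 Stably transfected CHO cells (human A2A or A2B) grown in DMEM-F12 with 10% FCS at 37 °C, 5% CO2. The cells were seeded at 200,000/well, washed after 24 h and held 2 h in HBSS (pH 7.3) with 1 U/ml adenosine deaminase. Ro20-1724 was added to 40 µM final for 15 min, then NECA dilutions ± one fixed test concentration in 2.5% DMSO, in duplicate.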
(In general: Cyclic AMP is a second messenger, typically raised through Gs and lowered through Gi signalling.)

The next assay concerns the target T2, Adenosine receptor A2b (Homo sapiens, UniProt P29275).
T2 sequence (P29275 whole entry): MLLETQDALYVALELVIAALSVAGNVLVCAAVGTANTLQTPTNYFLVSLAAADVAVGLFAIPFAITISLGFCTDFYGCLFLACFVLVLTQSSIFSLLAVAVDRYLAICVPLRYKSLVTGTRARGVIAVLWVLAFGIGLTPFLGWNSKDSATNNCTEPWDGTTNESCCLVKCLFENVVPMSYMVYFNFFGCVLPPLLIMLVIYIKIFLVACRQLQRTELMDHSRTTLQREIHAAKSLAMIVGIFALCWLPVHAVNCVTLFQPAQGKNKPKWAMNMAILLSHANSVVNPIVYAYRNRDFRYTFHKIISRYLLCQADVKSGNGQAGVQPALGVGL
Put plainly: Antagonist activity at human adenosine receptor A2b expressed in CHO cell membranes assessed as inhibition of NECA-induced cAMP accumulation measured as NECA EC50 at 2 uM incubated for 15 mins in presence of [3H]cAMP by liquid scintillation counting (Rvb = 73 nM). The method in brief:
as §1

Assay [2] concerns the target T1, Adenosine receptor A2a. Put plainly: Antagonist activity at human adenosine receptor A2a expressed in CHO cell membranes assessed as inhibition of NECA-induced cAMP accumulation measured as NECA EC50 at 7 uM incubated for 15 mins in presence of [3H]cAMP by liquid scintillation counting (Rvb = 77 nM).

One may read the EC50 as the concentration at which the effect is half-maximal.

T1 sequence (P29274 whole entry): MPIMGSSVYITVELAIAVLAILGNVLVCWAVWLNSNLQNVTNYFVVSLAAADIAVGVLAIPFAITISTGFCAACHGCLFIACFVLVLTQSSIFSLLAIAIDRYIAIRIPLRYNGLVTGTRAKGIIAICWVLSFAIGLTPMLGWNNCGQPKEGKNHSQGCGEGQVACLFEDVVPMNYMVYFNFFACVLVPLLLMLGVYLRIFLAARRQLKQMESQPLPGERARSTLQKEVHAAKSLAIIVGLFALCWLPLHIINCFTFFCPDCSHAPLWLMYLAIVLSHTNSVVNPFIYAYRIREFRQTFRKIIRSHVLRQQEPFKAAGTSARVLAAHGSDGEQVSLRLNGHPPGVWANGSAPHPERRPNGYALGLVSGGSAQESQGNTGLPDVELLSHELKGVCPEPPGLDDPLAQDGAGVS

As to `CCN(CC)CCOc1ccc(CCN2CCCn3c2nc2c3c(=O)n(C)c(=O)n2C)cc1`, the EC50 on Adenosine receptor A2a [1] stood at 0.46 µM.

Turning to `CCCCn1c(=O)c2c(nc3n2CCCN3CCc2ccc(OCCN(CC)CC)cc2)n(CCCC)c1=O`, the EC50 at Adenosine receptor A2b came to 0.335 µM.

`Cn1c(=O)c2c(nc3n2CCCN3CCc2ccc(O)cc2)n(C)c1=O` [9-(4-hydroxyphenethyl)-1,3-dimethyl-6,7,8,9-tetrahydropyrimido[1,2-a]purine-2,4(1H,3H)-dione]: at Adenosine receptor A2a [2], the EC50 stood at 0.302 µM.
